ChEMBL document CHEMBL4373718, “Germacrane Sesquiterpenoids as a New Type of Anticardiac Fibrosis Agent Targeting Transforming Growth Factor β Type I Receptor” (J Med Chem, 2019)
Calls of active or inactive are those of the source. The rule behind the calls is not given here.

How the values were obtained:
[1] = biological target: T1, TGF-beta receptor type-1 (Rattus norvegicus) (UniProt P80204); assay: Inhibition of TGFbeta1 receptor in TGFbeta1-stimulated Sprague-Dawley rat cardiac fibroblasts assessed as reduction in fibronectin expression at 50 uM measured after 12 hrs by Western blot analysis
T1 sequence (whole entry): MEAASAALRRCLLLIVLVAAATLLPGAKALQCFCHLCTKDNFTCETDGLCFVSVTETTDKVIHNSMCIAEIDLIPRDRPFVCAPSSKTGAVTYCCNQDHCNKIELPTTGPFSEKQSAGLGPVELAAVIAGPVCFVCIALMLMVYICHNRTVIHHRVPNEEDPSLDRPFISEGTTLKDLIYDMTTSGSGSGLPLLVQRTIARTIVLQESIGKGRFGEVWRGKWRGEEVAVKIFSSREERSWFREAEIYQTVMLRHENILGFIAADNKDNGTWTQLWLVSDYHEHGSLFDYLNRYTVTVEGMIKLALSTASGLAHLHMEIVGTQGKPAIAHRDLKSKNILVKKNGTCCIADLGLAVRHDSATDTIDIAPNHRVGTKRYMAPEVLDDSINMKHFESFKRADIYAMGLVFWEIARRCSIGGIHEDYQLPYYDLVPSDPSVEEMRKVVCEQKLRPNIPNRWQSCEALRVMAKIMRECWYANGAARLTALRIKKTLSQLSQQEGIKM
Summary of the method: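 Screen in primary rat cardiac fibroblasts: compounds at 50 µM or 10 µM given with 10 ng/mL TGFβ1 for 12 h. FN measured by Western blot with GAPDH loading control and densitometry. N=3 independent experiments.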

[2] = biological target: T1, TGF-beta receptor type-1 (Rattus norvegicus); assay: Inhibition of TGFbeta1 receptor in TGFbeta1-stimulated Sprague-Dawley rat cardiac fibroblasts assessed as reduction in fibronectin expression at 10 uM measured after 12 hrs by Western blot analysis relative to control
Summary of the method: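 Primary rat cardiac fibroblasts (passages 2–4, 3×10^5 per well) treated with compound plus 10 ng/mL TGFβ1 for 12 h; tested at 2.5, 5 and 10 µM. Lysates run on 10% SDS-PAGE (30 µg protein), probed for FN, α-SMA and collagen I/III, and quantified by densitometry against GAPDH. N=3 independent experiments.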

[3] = biological target: T1, TGF-beta receptor type-1 (Rattus norvegicus); assay: Inhibition of TGFbeta1 receptor in TGFbeta1-stimulated Sprague-Dawley rat cardiac fibroblasts assessed as reduction in fibronectin expression at 2 mM measured after 12 hrs by Western blot analysis
[4] = biological target: T1, TGF-beta receptor type-1 (Rattus norvegicus); assay: Inhibition of TGFbeta1 receptor in TGFbeta1-stimulated Sprague-Dawley rat cardiac fibroblasts assessed as reduction in alpha-SMA expression at 2 mM measured after 12 hrs by Western blot analysis
[5] = biological target: T1, TGF-beta receptor type-1 (Rattus norvegicus); assay: Inhibition of TGFbeta1 receptor in TGFbeta1-stimulated Sprague-Dawley rat cardiac fibroblasts assessed as reduction in collagen 1 expression at 2 mM measured after 12 hrs by Western blot analysis
[6] = biological target: T1, TGF-beta receptor type-1 (Rattus norvegicus); assay: Inhibition of TGFbeta1 receptor in TGFbeta1-stimulated Sprague-Dawley rat cardiac fibroblasts assessed as reduction in collagen 3 expression at 2 mM measured after 12 hrs by Western blot analysis

Structure (SMILES)	fibronectin reduction (active/not active) [1]	fibronectin reduction verdict (active/not active) [2]	further results
C=C(C)[C@@H]1C/C=C(\C)[C@H](Cl)CCC2=C[C@@H]1OC2=O	Active	Active	–
C=C(C)[C@@H]1CC/C(C)=C/CCC2=C[C@@H]1OC2=O	Active	–	–
C=C(C)[C@@H]1C/C=C(\C)[C@H](OC(=O)c2cccs2)CCC2=C[C@@H]1OC2=O	Active	–	–
O=C1CCC[C@@H]2[C@H]3CCC[N+]4([O-])CCC[C@@H](CN12)[C@@H]34 (some centres undefined)	–	–	inhibition [3]: Active; inhibition [4]: Active; inhibition [5]: Active; inhibition [6]: Active
C=C(C)[C@@H]1C[C@@H](OC)/C(C)=C/CCC2=C[C@@H]1OC2=O	inactive	inactive	–
C=C(C)[C@@H]1C/C=C(\C)[C@H](OCC)CCC2=C[C@@H]1OC2=O	Active	–	–
C=C(C)[C@@H]1C/C=C(\C)[C@H](OC)CCC2=C[C@@H]1OC2=O	Active	–	–
C=C(C)[C@@H]1C[C@@H](OC=O)/C(C)=C/CCC2=C[C@@H]1OC2=O	inactive	inactive	–
C=C(C)[C@@H]1C/C=C(\C)[C@H](OC(=O)c2cc(C(F)(F)F)cc(C(F)(F)F)c2)CCC2=C[C@@H]1OC2=O	Active	Active	–

Second part, led by results:

fibronectin reduction (active/not active) [1]	fibronectin reduction verdict (active/not active) [2]	Structure (SMILES)	further results
Active	Active	C=C(C)[C@@H]1C/C=C(\C)[C@H](Br)CCC2=C[C@@H]1OC2=O	–
inactive	inactive	C=C(C)[C@@H]1C[C@@H](N2CCCCC2)/C(C)=C/CCC2=C[C@@H]1OC2=O	–
inactive	inactive	C=C(C)[C@@H]1C/C=C(C)/C(=N\OC(C)=O)CCC2=C[C@@H]1OC2=O	–
inactive	inactive	C=C(C)[C@@H]1C[C@@H](OCC)/C(C)=C/CCC2=C[C@@H]1OC2=O	–
inactive	inactive	C=C(C)[C@@H]1CC/C(C)=C/CC[C@@H](C(=O)OCC)CC1=O	–
Active	–	C=C(C)[C@@H]1C/C=C(\C)[C@H](OC(C)=O)CCC2=C[C@@H]1OC2=O	–
Active	Active	C=C(C)[C@@H]1C/C=C(\C)[C@H](OC(=O)c2cccnc2Cl)CCC2=C[C@@H]1OC2=O	–
